In ChEMBL document CHEMBL4007444, “Development of New Benzenesulfonamides As Potent and Selective Nav1.7 Inhibitors for the Treatment of Pain” (J Med Chem, 2017):
The source made the active and inactive calls. The rule behind the calls is not given here.

Experiments:
[1] = biological target: Sodium channel protein type 5 subunit alpha (Homo sapiens, UniProt Q14524); experiment: Inhibition of recombinant human Nav1.5 expressed in HEK293 cells assessed as reduction in peak inward current at -50 mV holding potential measured after 600 secs by IonWorks Barracuda patch-clamp assay; assay type: cell-based
Chain of Sodium channel protein type 5 subunit alpha (Q14524 whole entry): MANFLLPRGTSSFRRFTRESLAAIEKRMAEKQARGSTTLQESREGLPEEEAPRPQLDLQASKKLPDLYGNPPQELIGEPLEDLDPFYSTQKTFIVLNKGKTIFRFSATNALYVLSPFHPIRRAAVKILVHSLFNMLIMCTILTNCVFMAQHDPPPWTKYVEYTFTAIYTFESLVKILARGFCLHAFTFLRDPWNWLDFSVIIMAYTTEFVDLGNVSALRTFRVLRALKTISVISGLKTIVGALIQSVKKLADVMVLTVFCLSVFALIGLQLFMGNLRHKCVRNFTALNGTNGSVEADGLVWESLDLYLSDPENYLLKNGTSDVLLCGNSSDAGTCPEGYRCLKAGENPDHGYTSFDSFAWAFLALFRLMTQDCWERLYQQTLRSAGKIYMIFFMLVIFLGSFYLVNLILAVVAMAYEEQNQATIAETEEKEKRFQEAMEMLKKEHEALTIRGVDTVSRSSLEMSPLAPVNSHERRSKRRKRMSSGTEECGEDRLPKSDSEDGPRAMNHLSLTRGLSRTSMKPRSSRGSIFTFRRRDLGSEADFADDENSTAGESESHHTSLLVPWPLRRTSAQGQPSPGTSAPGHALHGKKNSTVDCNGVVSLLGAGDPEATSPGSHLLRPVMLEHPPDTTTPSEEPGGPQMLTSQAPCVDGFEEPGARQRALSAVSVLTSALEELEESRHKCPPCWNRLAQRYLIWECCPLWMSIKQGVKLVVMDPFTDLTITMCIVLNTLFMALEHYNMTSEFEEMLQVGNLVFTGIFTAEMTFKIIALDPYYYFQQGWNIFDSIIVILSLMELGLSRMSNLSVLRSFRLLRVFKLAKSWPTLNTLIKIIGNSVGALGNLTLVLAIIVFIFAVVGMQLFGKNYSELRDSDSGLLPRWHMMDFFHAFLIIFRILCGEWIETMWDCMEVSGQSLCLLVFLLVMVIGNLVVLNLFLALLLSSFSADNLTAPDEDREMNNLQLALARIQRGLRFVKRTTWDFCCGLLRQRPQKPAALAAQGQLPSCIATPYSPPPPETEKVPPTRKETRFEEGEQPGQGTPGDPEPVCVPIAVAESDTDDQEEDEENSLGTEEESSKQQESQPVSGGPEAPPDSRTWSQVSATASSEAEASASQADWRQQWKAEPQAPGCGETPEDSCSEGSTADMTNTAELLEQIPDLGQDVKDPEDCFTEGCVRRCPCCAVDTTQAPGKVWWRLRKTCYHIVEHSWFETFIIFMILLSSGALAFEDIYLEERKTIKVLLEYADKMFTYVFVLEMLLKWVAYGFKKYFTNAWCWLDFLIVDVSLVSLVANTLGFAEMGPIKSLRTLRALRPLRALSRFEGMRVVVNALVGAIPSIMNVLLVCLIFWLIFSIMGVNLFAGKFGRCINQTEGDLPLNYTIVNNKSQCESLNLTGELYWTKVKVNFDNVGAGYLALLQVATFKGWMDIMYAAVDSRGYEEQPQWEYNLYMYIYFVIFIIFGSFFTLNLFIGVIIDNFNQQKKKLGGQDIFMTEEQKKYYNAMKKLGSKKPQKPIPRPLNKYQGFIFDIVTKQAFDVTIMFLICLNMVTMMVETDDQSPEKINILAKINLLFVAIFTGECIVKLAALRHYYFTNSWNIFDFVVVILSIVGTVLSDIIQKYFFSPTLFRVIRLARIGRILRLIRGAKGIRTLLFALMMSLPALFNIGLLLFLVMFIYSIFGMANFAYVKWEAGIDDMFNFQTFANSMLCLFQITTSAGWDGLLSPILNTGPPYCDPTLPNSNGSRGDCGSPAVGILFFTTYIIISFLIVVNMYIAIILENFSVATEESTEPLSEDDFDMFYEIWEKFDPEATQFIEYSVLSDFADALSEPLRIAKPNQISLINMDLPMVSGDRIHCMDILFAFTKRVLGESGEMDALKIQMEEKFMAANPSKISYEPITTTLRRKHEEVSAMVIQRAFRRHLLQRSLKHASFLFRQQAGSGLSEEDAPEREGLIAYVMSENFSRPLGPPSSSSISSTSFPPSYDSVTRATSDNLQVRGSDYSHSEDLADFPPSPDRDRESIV
Procedure, shortened: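 HEK293 cells expressing the channel, measured by population patch clamp on IonWorks Barracuda. External solution (mM): 137 NaCl, 4 KCl, 1 MgCl2, 1.8 CaCl2, 10 HEPES, 10 glucose, pH 7.4. Internal: K-gluconate/KCl, pH 7.2. Compound incubated 600 s between pre- and post-compound reads. Nav1.7: held at -60 mV, 300 ms at -100 mV, then 20 ms test pulse to -20 mV. Nav1.5: held at -40/-50 mV, 300 ms at -100 mV, then step to -10 mV to inactivate.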

Cytochrome P450 3A4 = Cytochrome P450 3A4 (Homo sapiens, UniProt P08684); experiment: Inhibition of human CYP3A4 assessed as inhibition of dealkylation
Chain of Cytochrome P450 3A4 (P08684 whole entry): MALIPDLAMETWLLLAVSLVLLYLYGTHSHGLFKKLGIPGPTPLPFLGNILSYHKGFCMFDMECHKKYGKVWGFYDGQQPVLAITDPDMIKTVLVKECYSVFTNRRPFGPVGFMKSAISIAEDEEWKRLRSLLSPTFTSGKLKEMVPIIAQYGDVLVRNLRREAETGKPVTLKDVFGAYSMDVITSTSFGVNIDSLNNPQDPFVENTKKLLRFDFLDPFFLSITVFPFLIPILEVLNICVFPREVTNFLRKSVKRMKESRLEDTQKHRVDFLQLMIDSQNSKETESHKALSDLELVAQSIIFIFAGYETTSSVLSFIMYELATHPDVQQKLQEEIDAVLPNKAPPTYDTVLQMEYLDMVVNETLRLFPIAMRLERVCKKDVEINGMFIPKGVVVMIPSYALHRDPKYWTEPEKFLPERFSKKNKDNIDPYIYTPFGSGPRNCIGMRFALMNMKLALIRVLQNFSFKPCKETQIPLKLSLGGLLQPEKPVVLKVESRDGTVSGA

[2] = biological target: T1, Sodium channel protein type 9 subunit alpha (Homo sapiens, UniProt Q15858); experiment: Inhibition of recombinant human Nav1.7 expressed in HEK293 cells assessed as reduction in peak inward current at -60 mV holding potential measured after 600 secs by IonWorks Barracuda patch-clamp assay; assay type: cell-based
Procedure, shortened: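 HEK293 cells expressing the channel, measured by population patch clamp on IonWorks Barracuda. Internal: K-gluconate/KCl, pH 7.2. Compound incubated 600 s between pre- and post-compound reads. Nav1.7: held at -60 mV, 300 ms at -100 mV, then 20 ms test pulse to -20 mV. Nav1.5: held at -40/-50 mV, 300 ms at -100 mV, then step to -10 mV to inactivate.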

[3] = biological target: Sodium channel protein type 9 subunit alpha (Rattus norvegicus, UniProt O08562); experiment: Inhibition of rat Nav1.7 assessed as reduction in peak inward current at -70 mV holding potential measured after 600 secs by manual patch clamp electrophysiology assay
Procedure, shortened: (§1)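 Whole-cell manual patch clamp of HEK293 cells stably expressing recombinant Nav1.7, holding potential -70 mV (partially inactivated state). Pipette solution (mM): 50 CsCl, 90 CsF, 10 NaF, 2 MgCl2, 10 EGTA, 10 HEPES, pH 7.2; electrode resistance 1-4 MOhm. Percent inhibition of peak inward current; IC50 from a Hill fit to the averaged data; mean ± SEM.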

[4] = biological target: T1, Sodium channel protein type 9 subunit alpha; experiment: Inhibition of recombinant human Nav1.7 expressed in HEK293 cells assessed as reduction in peak inward current at -120 mV holding potential by manual whole-cell patch-clamp assay
Mus musculus [5] = experiment: Antinociceptive activity in CD-1 mouse assessed as reduction in formalin-stimulated paw flinching at 100 mg/kg, po administered 30 mins prior to formalin challenge measured up to 45 mins; assay type: functional, organism-based
Procedure, shortened: (§2)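 Male CD1 mice, oral dosing (10 mL/kg) of compound or vehicle before formalin; 20 μL of 5% formalin (w/v in saline) injected SC into the dorsal right hind paw, which carried a glued metal band, after 60 min acclimation in an individual chamber. Flinching counted automatically for 45 min: phase I is the first 5 min, phase II is 15-45 min. Mean ± SEM, n=10-14/group, ANOVA with Dunnett's test.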

[6] = biological target: T2, Sodium channel protein type 9 subunit alpha (Mus musculus, UniProt Q62205); experiment: Inhibition of recombinant mouse Nav1.7 expressed in HEK293 cells assessed as reduction in peak inward current at -70 mV holding potential measured after 600 secs by manual patch clamp electrophysiology assay; assay type: cell-based; procedure, shortened: as §1
T2 sequence (Q62205 whole entry): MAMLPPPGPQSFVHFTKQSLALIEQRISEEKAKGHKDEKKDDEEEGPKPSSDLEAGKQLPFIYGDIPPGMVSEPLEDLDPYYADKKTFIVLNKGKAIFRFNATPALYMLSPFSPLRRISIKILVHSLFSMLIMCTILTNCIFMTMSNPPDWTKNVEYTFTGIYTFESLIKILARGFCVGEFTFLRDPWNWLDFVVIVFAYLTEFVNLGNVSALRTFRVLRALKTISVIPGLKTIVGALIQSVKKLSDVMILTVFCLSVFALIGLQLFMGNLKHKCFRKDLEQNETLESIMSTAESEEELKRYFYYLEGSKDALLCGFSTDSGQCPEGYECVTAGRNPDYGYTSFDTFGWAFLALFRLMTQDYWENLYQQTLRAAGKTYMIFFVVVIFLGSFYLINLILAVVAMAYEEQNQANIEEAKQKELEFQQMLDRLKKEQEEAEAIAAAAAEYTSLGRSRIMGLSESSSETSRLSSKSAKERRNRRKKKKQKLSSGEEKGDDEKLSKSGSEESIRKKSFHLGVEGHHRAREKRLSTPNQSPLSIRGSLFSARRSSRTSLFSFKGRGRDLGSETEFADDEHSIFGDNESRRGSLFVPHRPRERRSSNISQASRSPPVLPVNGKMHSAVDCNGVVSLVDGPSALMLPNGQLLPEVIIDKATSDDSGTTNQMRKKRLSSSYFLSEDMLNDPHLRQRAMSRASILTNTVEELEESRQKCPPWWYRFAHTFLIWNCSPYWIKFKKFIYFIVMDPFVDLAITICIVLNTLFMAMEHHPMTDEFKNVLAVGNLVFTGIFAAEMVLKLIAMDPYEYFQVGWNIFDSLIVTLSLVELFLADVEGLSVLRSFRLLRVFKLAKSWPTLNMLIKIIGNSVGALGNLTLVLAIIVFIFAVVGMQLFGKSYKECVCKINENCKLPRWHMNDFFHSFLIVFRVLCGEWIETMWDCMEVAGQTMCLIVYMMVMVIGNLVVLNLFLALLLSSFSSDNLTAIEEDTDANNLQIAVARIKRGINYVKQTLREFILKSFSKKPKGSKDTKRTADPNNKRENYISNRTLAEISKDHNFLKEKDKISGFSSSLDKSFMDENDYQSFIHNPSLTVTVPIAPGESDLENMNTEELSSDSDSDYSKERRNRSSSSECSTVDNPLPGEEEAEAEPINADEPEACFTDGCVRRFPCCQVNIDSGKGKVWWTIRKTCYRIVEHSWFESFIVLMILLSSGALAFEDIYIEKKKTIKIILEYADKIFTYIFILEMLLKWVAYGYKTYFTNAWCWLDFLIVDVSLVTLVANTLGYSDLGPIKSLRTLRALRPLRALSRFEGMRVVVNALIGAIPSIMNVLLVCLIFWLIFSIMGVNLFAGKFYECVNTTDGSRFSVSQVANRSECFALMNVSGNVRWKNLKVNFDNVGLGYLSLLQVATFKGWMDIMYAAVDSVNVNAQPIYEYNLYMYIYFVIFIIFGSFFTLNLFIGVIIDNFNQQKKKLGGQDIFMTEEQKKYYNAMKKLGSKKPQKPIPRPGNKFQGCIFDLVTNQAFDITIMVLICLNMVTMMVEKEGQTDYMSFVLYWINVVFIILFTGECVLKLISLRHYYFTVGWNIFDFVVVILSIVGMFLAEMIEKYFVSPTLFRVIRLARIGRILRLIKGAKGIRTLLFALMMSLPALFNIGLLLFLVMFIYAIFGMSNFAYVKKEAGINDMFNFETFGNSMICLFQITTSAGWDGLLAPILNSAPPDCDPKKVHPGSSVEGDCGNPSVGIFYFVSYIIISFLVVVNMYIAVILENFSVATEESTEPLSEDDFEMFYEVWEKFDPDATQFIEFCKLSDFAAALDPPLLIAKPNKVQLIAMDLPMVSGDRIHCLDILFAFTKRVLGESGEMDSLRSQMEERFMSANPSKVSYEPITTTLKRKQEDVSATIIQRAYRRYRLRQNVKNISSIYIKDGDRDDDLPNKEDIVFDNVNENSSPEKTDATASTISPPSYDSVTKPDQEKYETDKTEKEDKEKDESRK

Plasma [7] = experiment: Free plasma concentration in CD-1 mouse at 100 mg/kg, po measured 60 mins post dosage; conditions: in vivo, 1 h
Mus musculus [8] = experiment: Antinociceptive activity in CD-1 mouse assessed as reduction in formalin-stimulated paw flinching at 100 mg/kg, po administered prior to formalin challenge measured up to 5 mins
[9] = biological target: T1, Sodium channel protein type 9 subunit alpha; experiment: Inhibition of recombinant human Nav1.7 expressed in HEK293 cells assessed as reduction in peak inward current at -70 mV holding potential measured after 600 secs by manual patch clamp electrophysiology assay; assay type: cell-based
Procedure, shortened: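 Whole-cell manual patch clamp of HEK293 cells stably expressing recombinant human Nav1.7, held at -70 mV (partially inactivated state). The pipette solution (mM) was 50 CsCl, 90 CsF, 10 NaF, 2 MgCl₂, 10 EGTA and 10 HEPES, pH 7.2, with electrodes of 1-4 MOhm. Percent inhibition of peak inward current was calculated, and IC50 came from a Hill fit to averaged percent inhibition (mean ± S.E.M.).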

[10] = Fraction unbound in CD-1 mouse plasma; assay type: ADME, cell-free
[11] = biological target: T2, Sodium channel protein type 9 subunit alpha; experiment: Inhibition of Nav1.7 in C57BL/6 mouse DRG neurons assessed as reduction in native TTX-S current amplitude by manual patch clamp electrophysiology assay
Mus musculus [12] = experiment: Antinociceptive activity in CD-1 mouse assessed as reduction in formalin-stimulated paw flinching at 60 mg/kg, po administered 30 mins prior to formalin challenge measured up to 45 mins; assay type: functional, organism-based; procedure, shortened: as §2
Plasma [13] = experiment: Free plasma concentration in CD-1 mouse at 60 mg/kg, po measured 60 mins post dosage; conditions: in vivo, 1 h
Mus musculus [14] = experiment: Antinociceptive activity in CD-1 mouse assessed as reduction in formalin-stimulated paw flinching at 60 mg/kg, po administered 30 mins prior to formalin challenge measured up to 5 mins; assay type: functional, organism-based; procedure, shortened: as §2
[15] = Plasma concentration in CD-1 mouse at 30 mg/kg, po measured 75 mins post dosage; assay type: ADME, organism-based
Plasma [16] = experiment: Free plasma concentration in CD-1 mouse at 30 mg/kg, po measured 75 mins post dosage; assay type: ADME, organism-based; conditions: in vivo, 1.25 h
[17] = Apparent permeability of the compound at pH 5.5 by PAMPA assay; assay type: physicochemical
[18] = Apparent permeability of the compound at pH 7.4 by PAMPA assay; assay type: physicochemical
[19] = Drug uptake in CD-1 mouse DRG neurons at 30 mg/kg, po measured 75 mins post dosage; assay type: ADME, organism-based, DRG neuron; conditions: read-out: Drug uptake
Mus musculus [20] = experiment: Antinociceptive activity in CD-1 mouse assessed as reduction in formalin-stimulated paw flinching at 30 mg/kg, po administered 30 mins prior to formalin challenge measured up to 45 mins; assay type: functional, organism-based; procedure, shortened: as §2

Compound | IC50 [1] | IC50 [2] | also measured
N[C@H]1CC[C@@H](CCNc2cc(F)c(S(=O)(=O)Nc3nccs3)cc2Cl)CC1 | 4.9 µM | – | –
N[C@H]1CC[C@@](CCOc2cc(F)c(S(=O)(=O)Nc3ncns3)cc2F)(c2ccc(Cl)cc2)CC1 | > 30 µM | – | –
O=S(=O)(Nc1ncns1)c1cc(F)c(OCC[C@]2(c3ccccc3)CC[C@@H](NC3CC3)CC2)cc1F | > 30 µM | – | –
N[C@H]1CC[C@@H](CNc2cc(F)c(S(=O)(=O)Nc3ncns3)cc2Cl)CC1 | 2.6 µM | – | IC50 (Cytochrome P450 3A4): 2.3 µM
O=S(=O)(Nc1nccs1)c1cc(Cl)c(NC[C@H]2CCCN(O)C2)cc1F | – | 0.186 µM | –
O=S(=O)(Nc1ncns1)c1cc(Cl)c(NCCC2CCCCN2)cc1F (racemic) | – | 0.015 µM | –
N[C@H]1CC[C@H](CNc2cc(F)c(S(=O)(=O)Nc3nccs3)cc2Cl)CC1 | > 30 µM | – | –
N[C@H]1CC[C@@H](CNc2cc(F)c(S(=O)(=O)Nc3nccs3)cc2Cl)CC1 | 1.9 µM | 0.006 µM | IC50 [3]: 0.0123 µM; IC50 [4]: 9.4 µM; Activity (Mus musculus [5]): inactive; IC50 [6]: 0.0075 µM; Cp(f) (Plasma [7]): 0.32 µM; Activity (Mus musculus [8]): inactive; IC50 [9]: 0.004 µM; fraction unbound [10]: 0.08; IC50 [11]: 0.006 µM
O=S(=O)(Nc1nccs1)c1cc(Cl)c(NC[C@@H]2CCCN(O)C2)cc1F | – | 0.207 µM | –
N[C@H]1CC[C@@](CCOc2cc(F)c(S(=O)(=O)Nc3ncns3)cc2Cl)(c2ccccc2)CC1 | > 30 µM | – | –
O=S(=O)(Nc1nccs1)c1cc(Cl)c(NCC2CNC2)cc1F | > 30 µM | 0.339 µM | –
O=S(=O)(Nc1nccs1)c1cc(Cl)c(NCC2CNCCO2)cc1F (racemic) | > 30 µM | 0.069 µM | IC50 (Cytochrome P450 3A4): 20 µM
C[C@]1(CCOc2cc(F)c(S(=O)(=O)Nc3ncns3)cc2F)CC[C@H](N)CC1 | > 30 µM | 0.383 µM | –
O=S(=O)(Nc1nccs1)c1cc(Cl)c(NCC23CCCN2CCC3)cc1F | – | – | Activity (Mus musculus [12]): Active; Cp(f) (Plasma [13]): 1.27 µM; Activity (Mus musculus [14]): inactive
O=S(=O)(Nc1ncns1)c1cc(F)c(OCC2(c3ccc(Cl)cc3)CCNCC2)cc1F | – | 0.9 µM | –
O=S(=O)(Nc1ncns1)c1cc(F)c(OC[C@@H]2CNCC[C@H]2c2ccc(Cl)cc2)cc1F | – | 0.002 µM | –
N[C@H]1CC[C@](CCOc2cc(F)c(S(=O)(=O)Nc3ncns3)cc2F)(c2ccc(Cl)cc2)CC1 | > 30 µM | – | –
O=S(=O)(Nc1nccs1)c1cc(Cl)c(NCCC2CCNCC2)cc1F | > 30 µM | – | –
C[C@]1(CCOc2cc(F)c(S(=O)(=O)Nc3ncns3)cc2F)CC[C@@H](N)CC1 | > 30 µM | 0.078 µM | –

Compound | IC50 [1] | IC50 [2] | also measured
O=S(=O)(Nc1nccs1)c1cc(Cl)c(NCCC2CNC2)cc1F | > 30 µM | – | –
N[C@H]1CC[C@@](CCNc2cc(F)c(S(=O)(=O)Nc3nccs3)cc2Cl)(c2ccccc2)CC1 | > 30 µM | – | IC50 (Cytochrome P450 3A4): 9.8 µM
O=S(=O)(Nc1nccs1)c1cc(Cl)c(NC[C@@H]2CCCNC2)cc1F | – | 0.057 µM | IC50 (Cytochrome P450 3A4): 20 µM
CN1C(C)(C)CC(Nc2cc(F)c(S(=O)(=O)Nc3nccs3)cc2Cl)CC1(C)C | > 30 µM | 0.027 µM | IC50 (Cytochrome P450 3A4): 20 µM; concentration at 1.25 h [15]: 1.1 µM; IC50 [6]: 0.03 µM; Cp(f) (Plasma [16]): 0.28 µM; Papp [17]: 23 nm/s; IC50 [9]: 0.017 µM; fraction unbound [10]: 0.23; Papp [18]: 241 nm/s; concentration at 1.25 h [19]: 1.5 µM
N[C@H]1CC[C@](CCOc2cc(F)c(S(=O)(=O)Nc3ncns3)cc2Cl)(c2ccccc2)CC1 | > 30 µM | – | –
N[C@H]1CC[C@](CCNc2cc(F)c(S(=O)(=O)Nc3nccs3)cc2Cl)(c2ccccc2)CC1 | > 30 µM | – | IC50 (Cytochrome P450 3A4): 6.7 µM
CN[C@H]1CC[C@@](CCOc2cc(F)c(S(=O)(=O)Nc3ncns3)cc2F)(c2ccccc2)CC1 | > 30 µM | – | –
O=S(=O)(Nc1nccs1)c1cc(Cl)c(NCC2(CN3CCCC3)CC2)cc1F | 5.1 µM | – | IC50 (Cytochrome P450 3A4): 20 µM; concentration at 1.25 h [15]: 1.2 µM; IC50 [6]: 0.051 µM; Activity (Mus musculus [20]): Active; Cp(f) (Plasma [16]): 0.24 µM; Papp [17]: 47 nm/s; IC50 [9]: 0.012 µM; fraction unbound [10]: 0.2; Papp [18]: 949 nm/s; concentration at 1.25 h [19]: 1.5 µM
O=S(=O)(Nc1nccs1)c1cc(Cl)c(NC[C@H]2CCCNC2)cc1F | > 30 µM | 0.049 µM | IC50 (Cytochrome P450 3A4): 20 µM
O=S(=O)(Nc1ncns1)c1cc(F)c(OCC[C@]2(c3ccccc3)CC[C@H](NC3CC3)CC2)cc1F | > 30 µM | – | –
CC(=O)N1CCCC(CNc2cc(F)c(S(=O)(=O)Nc3nccs3)cc2Cl)C1 (racemic) | > 30 µM | 0.324 µM | –
N[C@H]1CC[C@](CCOc2cc(F)c(S(=O)(=O)Nc3ncns3)cc2F)(c2ccccc2)CC1 | > 30 µM | 0.015 µM | –
CN1CCCC(CNc2cc(F)c(S(=O)(=O)Nc3nccs3)cc2Cl)C1 (racemic) | > 30 µM | 0.264 µM | –
O=S(=O)(Nc1ncns1)c1cc(F)c(OCCC2(c3ccc(Cl)cc3)CCNCC2)cc1F | – | 0.078 µM | –
CN1CCC(CCNc2cc(F)c(S(=O)(=O)Nc3nccs3)cc2Cl)CC1 | > 30 µM | – | –
CN[C@H]1CC[C@](CCOc2cc(F)c(S(=O)(=O)Nc3ncns3)cc2F)(c2ccccc2)CC1 | > 30 µM | – | –
O=S(=O)(Nc1nccs1)c1cc(Cl)c(NCCC2CCNC2)cc1F (racemic) | > 30 µM | 0.014 µM | –
N[C@H]1CC[C@@](CCOc2cc(F)c(S(=O)(=O)Nc3ncns3)cc2F)(c2ccccc2)CC1 | > 30 µM | 0.473 µM | –
